Results taken from publication PMC6379907 (Advanced biosystems, 2018).
Where two headings read alike, the source gives them in different places.

Columns and labels:
S. aureus USA300 [1] = tested on: S. aureus USA300
S. aureus USA300 [2] = experiment: Membrane permeation, propidium iodide probe; type: cell-based, Staphylococcus aureus; details: peptides at 3.1 μM; antibiotics at their MIC values
Outline: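 Serially diluted test compound was combined with propidium iodide (20 μM) and bacteria in TSB at final OD600 ~0.1. Incubated at 37°C with shaking at 100 rpm. Fluorescence (ex 584 nm, em 620 nm) was read every 5 min for 2 h. Each condition was run in duplicate.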

chymotrypsin = details: cited from earlier work
fungal protease K = details: cited from earlier work
[3] = S. aureus USA300, MIC values used in Figure 9B

Row | Compound | MIC of antibiotics (S. aureus USA300 [1]; USA300, 20 h) | membrane permeation of S. aureus USA300 (PI fluorescence) (S. aureus USA300 [2]) | MIC of antibiotics (S. aureus USA300 [1]; [3]) | resistance to chymotrypsin (chymotrypsin) | resistance to fungal protease K (fungal protease K)
1 | CCCCCCCCCC(=O)N[C@@H](Cc1c[nH]c2ccccc12)C(=O)N[C@H](CC(N)=O)C(=O)N[C@@H](CC(=O)O)C(=O)N[C@@H]1C(=O)NCC(=O)N[C@@H](CCCN)C(=O)N[C@@H](CC(=O)O)C(=O)N[C@H](C)C(=O)N[C@@H](CC(=O)O)C(=O)NCC(=O)N[C@H](CO)C(=O)N[C@@H]([C@H](C)CC(=O)O)C(=O)N[C@@H](CC(=O)c2ccccc2N)C(=O)O[C@@H]1C [daptomycin] | 0.78 µM | – | – | – | –
2 | CO[C@H]1/C=C/O[C@@]2(C)Oc3c(C)c(O)c4c(O)c(cc(O)c4c3C2=O)NC(=O)/C(C)=C\C=C\[C@H](C)[C@H](O)[C@@H](C)[C@@H](O)[C@@H](C)[C@H](OC(C)=O)[C@@H]1C [rifamycin] | – | no membrane permeation | 0.2 µM | – | –
3 | CN[C@H](CC(C)C)C(=O)N[C@H]1C(=O)N[C@@H](CC(N)=O)C(=O)N[C@H]2C(=O)N[C@H]3C(=O)N[C@H](C(=O)N[C@H](C(=O)O)c4cc(O)cc(O)c4-c4cc3ccc4O)[C@H](O)c3ccc(c(Cl)c3)Oc3cc2cc(c3O[C@@H]2O[C@H](CO)[C@@H](O)[C@H](O)[C@H]2O[C@H]2C[C@](C)(N)[C@H](O)[C@H](C)O2)Oc2ccc(cc2Cl)[C@H]1O [vancomycin] | – | no membrane permeation | 0.78 µM | – | –
4 | GF-17: synthetic peptide of LL-37 residues 17–32 plus an extra N-terminal glycine (FKRIVQRIKDFLRNLV; extra N-terminal glycine) | – | – | – | but not GF-17, is resistant | but not GF-17, is resistant
